Assays:
Format in all cases: functional
[1] = Cytotoxicity against human […] cells assessed as cell growth at 10 uM; settings: read-out: Activity
Procedure, shortened: (§1)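 NCI-60 screen: cells grown in RPMI 1640 with 5% FBS and 2 mM L-glutamine, plated at 5000–40,000 cells/well according to doubling time, and preincubated 24 h at 37 °C, 5% CO2. The single 10 µM dose (DMSO stock) was added, then incubated 48 h. Cells were TCA-fixed and stained with 0.4% SRB, read at 515 nm, and growth % calculated against time-zero and control plates.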

T47D = assay: Cytotoxicity against human T47D cells assessed as cell growth at 10 uM; settings: read-out: Activity; procedure, shortened: as §1
EKVX = assay: Cytotoxicity against human EKVX cells assessed as cell growth at 10 uM; settings: read-out: Activity
Procedure, shortened: (§2)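 Single-dose NCI-60 screen at 10 µM. Cells were grown in RPMI 1640 with 5% FBS and 2 mM L-glutamine, then treated for 48 h at 37 °C. Protein was measured by SRB staining with absorbance at 515 nm. Percentage growth was recorded, and inhibition percentage was calculated as 100 minus growth percentage.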

CAKI-1 = assay: Cytotoxicity against human Caki1 cells assessed as cell growth at 10 uM; settings: read-out: Activity; procedure, shortened: as §2
MOLT-4 = assay: Cytotoxicity against human MOLT4 cells assessed as cell growth at 10 uM; settings: read-out: Activity; procedure, shortened: as §1
UACC-257 = assay: Cytotoxicity against human UACC257 cells assessed as cell growth at 10 uM; settings: read-out: Activity; procedure, shortened: as §1
MCF7 = assay: Cytotoxicity against human MCF7 cells assessed as cell growth at 10 uM; settings: read-out: Activity; procedure, shortened: as §1
NCI/ADR-RES = assay: Cytotoxicity against human NCI/ADR-RES cells assessed as cell growth at 10 uM; settings: read-out: Activity; procedure, shortened: as §1
OVCAR-3 = assay: Cytotoxicity against human OVCAR-3 cells assessed as cell growth at 10 uM; settings: read-out: Activity; procedure, shortened: as §1
OVCAR-8 = assay: Cytotoxicity against human OVCAR8 cells assessed as cell growth at 10 uM; settings: read-out: Activity; procedure, shortened: as §1
CCRF-CEM = assay: Cytotoxicity against human CCRF-CEM cells assessed as cell growth at 10 uM; settings: read-out: Activity; procedure, shortened: as §2
SNB-75 = assay: Cytotoxicity against human SNB75 cells assessed as cell growth at 10 uM; settings: read-out: Activity; procedure, shortened: as §1
ACHN = assay: Cytotoxicity against human ACHN cells assessed as cell growth at 10 uM; settings: read-out: Activity; procedure, shortened: as §2
SNB-19 = assay: Cytotoxicity against human SNB19 cells assessed as cell growth at 10 uM; settings: read-out: Activity; procedure, shortened: as §1
OVCAR-4 = assay: Cytotoxicity against human OVCAR4 cells assessed as cell growth at 10 uM; settings: read-out: Activity; procedure, shortened: as §1
HL-60(TB) = assay: Cytotoxicity against human HL-60(TB) cells assessed as cell growth at 10 uM; settings: read-out: Activity
Procedure, shortened: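 NCI 60-cell panel screen at a single concentration of 10 µM. Cells are grown in RPMI 1640 with 5% FBS and 2 mM L-glutamine and read by SRB protein staining at 515 nm. Percent growth is measured relative to time-zero and untreated controls; inhibition % is 100 minus growth %.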

UO-31 = assay: Cytotoxicity against human UO31 cells assessed as cell growth at 10 uM; settings: read-out: Activity; procedure, shortened: as §1
COLO 205 = assay: Cytotoxicity against human COLO205 cells assessed as cell growth at 10 uM; settings: read-out: Activity; procedure, shortened: as §2
SK-MEL-5 = assay: Cytotoxicity against human SK-MEL-5 cells assessed as cell growth at 10 uM; settings: read-out: Activity; procedure, shortened: as §1
SR = assay: Cytotoxicity against human SR cells assessed as cell growth at 10 uM; settings: read-out: Activity; procedure, shortened: as §1
[2] = Growth inhibition of human NCI60 cells at 10 uM after 48 hrs by sulforhodamine B assay relative to control; settings: NCI60, 48 h, read-out: GI
Procedure, shortened: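 Single-dose NCI screen at 10 µM across the 60-line panel, 48 h exposure at 37 °C after a 24 h preincubation. Adherent cells were fixed with cold TCA and stained with 0.4% SRB, and absorbance was read at 515 nm. Inhibition % was taken as 100 minus growth %, and the mean across all lines was reported.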

SF-268 = assay: Cytotoxicity against human SF268 cells assessed as cell growth at 10 uM; settings: read-out: Activity; procedure, shortened: as §1
MDA-MB-468 = assay: Cytotoxicity against human MDA-MB-468 cells assessed as cell growth at 10 uM; settings: read-out: Activity; procedure, shortened: as §1
NCI-H322M = assay: Cytotoxicity against human NCI-H322M cells assessed as cell growth at 10 uM; settings: read-out: Activity; procedure, shortened: as §1
KM12 = assay: Cytotoxicity against human KM12 cells assessed as cell growth at 10 uM; settings: read-out: Activity; procedure, shortened: as §1
M14 = assay: Cytotoxicity against human M14 cells assessed as cell growth at 10 uM; settings: read-out: Activity; procedure, shortened: as §1
NCI-H460 = assay: Cytotoxicity against human NCI-H460 cells assessed as cell growth at 10 uM; settings: read-out: Activity; procedure, shortened: as §1
SF-539 = assay: Cytotoxicity against human SF539 cells assessed as cell growth at 10 uM; settings: read-out: Activity; procedure, shortened: as §1
786-0 = assay: Cytotoxicity against human 786-0 cells assessed as cell growth at 10 uM; settings: read-out: Activity; procedure, shortened: as §2
[3] = Cytotoxicity against human Hs 578T cells assessed as cell growth at 10 uM; settings: read-out: Activity; procedure, shortened: as §2
HOP-92 = assay: Cytotoxicity against human HOP92 cells assessed as cell growth at 10 uM; settings: read-out: Activity; procedure, shortened: as §2
LOX IMVI = assay: Cytotoxicity against human LOXIMVI cells assessed as cell growth at 10 uM; settings: read-out: Activity; procedure, shortened: as §1
IGROV-1 = assay: Cytotoxicity against human IGROV1 cells assessed as cell growth at 10 uM; settings: read-out: Activity; procedure, shortened: as §2
SK-MEL-28 = assay: Cytotoxicity against human SK-MEL-28 cells assessed as cell growth at 10 uM; settings: read-out: Activity; procedure, shortened: as §1
HCT-15 = assay: Cytotoxicity against human HCT15 cells assessed as cell growth at 10 uM; settings: read-out: Activity; procedure, shortened: as §2
NCI-H226 = assay: Cytotoxicity against human NCI-H226 cells assessed as cell growth at 10 uM; settings: read-out: Activity; procedure, shortened: as §1
SF-295 = assay: Cytotoxicity against human SF295 cells assessed as cell growth at 10 uM; settings: read-out: Activity; procedure, shortened: as §1
A498 = assay: Cytotoxicity against human A498 cells assessed as cell growth at 10 uM; settings: read-out: Activity; procedure, shortened: as §2
SK-MEL-2 = assay: Cytotoxicity against human SK-MEL-2 cells assessed as cell growth at 10 uM; settings: read-out: Activity; procedure, shortened: as §1
PC-3 = assay: Cytotoxicity against human PC3 cells assessed as cell growth at 10 uM; settings: read-out: Activity; procedure, shortened: as §1
SW-620 = assay: Cytotoxicity against human SW620 cells assessed as cell growth at 10 uM; settings: read-out: Activity; procedure, shortened: as §1
HCT-116 = assay: Cytotoxicity against human HCT116 cells assessed as cell growth at 10 uM; settings: read-out: Activity; procedure, shortened: as §2
HT-29 = assay: Cytotoxicity against human HT-29 cells assessed as cell growth at 10 uM; settings: read-out: Activity; procedure, shortened: as §2
HCC 2998 = assay: Cytotoxicity against human HCC2998 cells assessed as cell growth at 10 uM; settings: read-out: Activity; procedure, shortened: as §2
MDA-MB-435 = assay: Cytotoxicity against human MDA-MB-435 cells assessed as cell growth at 10 uM; settings: read-out: Activity; procedure, shortened: as §1
TK-10 = assay: Cytotoxicity against human TK10 cells assessed as cell growth at 10 uM; settings: read-out: Activity; procedure, shortened: as §1
DU-145 = assay: Cytotoxicity against human DU145 cells assessed as cell growth at 10 uM; settings: read-out: Activity; procedure, shortened: as §2
Malme-3M = assay: Cytotoxicity against human MALME-3M cells assessed as cell growth at 10 uM; settings: read-out: Activity; procedure, shortened: as §1
UACC-62 = assay: Cytotoxicity against human UACC62 cells assessed as cell growth at 10 uM; settings: read-out: Activity; procedure, shortened: as §1
U-251 = assay: Cytotoxicity against human U251 cells assessed as cell growth at 10 uM; settings: read-out: Activity; procedure, shortened: as §1
K562 = assay: Cytotoxicity against human K562 cells assessed as cell growth at 10 uM; settings: read-out: Activity; procedure, shortened: as §2
A549 = assay: Cytotoxicity against human A549 cells assessed as cell growth at 10 uM; settings: read-out: Activity; procedure, shortened: as §2
NCI-H522 = assay: Cytotoxicity against human NCI-H522 cells assessed as cell growth at 10 uM; settings: read-out: Activity; procedure, shortened: as §1
MDA-MB-231 = assay: Cytotoxicity against human MDA-MB-231 cells assessed as cell growth at 10 uM; settings: read-out: Activity; procedure, shortened: as §1
OVCAR-5 = assay: Cytotoxicity against human OVCAR5 cells assessed as cell growth at 10 uM; settings: read-out: Activity; procedure, shortened: as §1
RXF 393 = assay: Cytotoxicity against human RXF393 cells assessed as cell growth at 10 uM; settings: read-out: Activity; procedure, shortened: as §1
BT-549 = assay: Cytotoxicity against human BT549 cells assessed as cell growth at 10 uM; settings: read-out: Activity; procedure, shortened: as §2
SK-OV-3 = assay: Cytotoxicity against human SKOV3 cells assessed as cell growth at 10 uM; settings: read-out: Activity; procedure, shortened: as §1
HOP-62 = assay: Cytotoxicity against human HOP62 cells assessed as cell growth at 10 uM; settings: read-out: Activity; procedure, shortened: as §2
NCI-H23 = assay: Cytotoxicity against human NCI-H23 cells assessed as cell growth at 10 uM; settings: read-out: Activity; procedure, shortened: as §1
SN12C = assay: Cytotoxicity against human SN12C cells assessed as cell growth at 10 uM; settings: read-out: Activity; procedure, shortened: as §1

SMILES: COc1cc(C)cc(-c2nn(CC#N)cc2-c2ccnc(-c3ccc(C(C)=O)cc3)c2)c1
- growth at 10 µM [1]: 82.9%
- growth at 10 µM (T47D): 33.5%
- growth at 10 µM (EKVX): 104%
- growth at 10 µM (CAKI-1): 87.2%
- growth at 10 µM (MOLT-4): 75.8%
- growth at 10 µM (UACC-257): 82.7%
- growth at 10 µM (MCF7): 27.6%
- growth at 10 µM (NCI/ADR-RES): 73.8%
- growth at 10 µM (OVCAR-3): 108%
- growth at 10 µM (OVCAR-8): 80.6%
- growth at 10 µM (CCRF-CEM): 92.6%
- growth at 10 µM (SNB-75): 46.4%
- growth at 10 µM (ACHN): 73.8%
- growth at 10 µM (SNB-19): 92.2%
- growth at 10 µM (OVCAR-4): 58.6%
- growth at 10 µM (HL-60(TB)): 98.3%
- growth at 10 µM (UO-31): 79.1%
- growth at 10 µM (COLO 205): 66.8%
- growth at 10 µM (SK-MEL-5): 39.7%
- growth at 10 µM (SR): 78.4%
- inhibition of growth at 10 µM [2]: 18.2%
- growth at 10 µM (SF-268): 110%
- growth at 10 µM (MDA-MB-468): 11.3%
- growth at 10 µM (NCI-H322M): 102%
- growth at 10 µM (KM12): 87.9%
- growth at 10 µM (M14): 103%
- growth at 10 µM (NCI-H460): 106%
- growth at 10 µM (SF-539): 81.9%
- growth at 10 µM (786-0): 93.9%
- growth at 10 µM [3]: 83.8%
- growth at 10 µM (HOP-92): 81.7%
- growth at 10 µM (LOX IMVI): 78.1%
- growth at 10 µM (IGROV-1): 101%
- growth at 10 µM (SK-MEL-28): 75.4%
- growth at 10 µM (HCT-15): 68.7%
- growth at 10 µM (NCI-H226): 78.3%
- growth at 10 µM (SF-295): 103%
- growth at 10 µM (A498): 93%
- growth at 10 µM (SK-MEL-2): 89.1%
- growth at 10 µM (PC-3): 82.9%
- growth at 10 µM (SW-620): 94.7%
- growth at 10 µM (HCT-116): 76.6%
- growth at 10 µM (HT-29): 79%
- growth at 10 µM (HCC 2998): 76.8%
- growth at 10 µM (MDA-MB-435): 70%
- growth at 10 µM (TK-10): 95.2%
- growth at 10 µM (DU-145): 113%
- growth at 10 µM (Malme-3M): 139%
- growth at 10 µM (UACC-62): 64.6%
- growth at 10 µM (U-251): 91.8%
- growth at 10 µM (K562): 70.6%
- growth at 10 µM (A549): 67.1%
- growth at 10 µM (NCI-H522): 66.6%
- growth at 10 µM (MDA-MB-231): 73.8%
- growth at 10 µM (OVCAR-5): 108%
- growth at 10 µM (RXF 393): 78.9%
- growth at 10 µM (BT-549): 93.5%
- growth at 10 µM (SK-OV-3): 89%
- growth at 10 µM (HOP-62): 94.4%
- growth at 10 µM (NCI-H23): 78.9%
- growth at 10 µM (SN12C): 83.6%
